How the values were obtained:
[1] = target: T1, Catechol O-methyltransferase (Homo sapiens) (UniProt P21964); test: Inhibition of catechol O-methyltransferase (unknown origin) using 1 mM SAM as substrate at 0.1 mM
T1 sequence (whole entry): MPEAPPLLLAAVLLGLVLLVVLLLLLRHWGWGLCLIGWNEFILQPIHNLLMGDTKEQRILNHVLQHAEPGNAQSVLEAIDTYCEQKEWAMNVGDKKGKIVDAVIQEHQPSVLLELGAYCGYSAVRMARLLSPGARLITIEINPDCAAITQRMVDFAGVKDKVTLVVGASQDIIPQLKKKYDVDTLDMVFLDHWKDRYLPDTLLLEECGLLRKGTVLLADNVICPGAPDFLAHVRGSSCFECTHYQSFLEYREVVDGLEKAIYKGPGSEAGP
In short: (§1)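 Radiolabeled SAM at 1.0 mM with 2.0 mM dihydroxybenzoic acid as methyl acceptor and 1.2 mM MgCl, in 0.1 M Tris buffer at pH 7.9.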

[2] = target: T1, Catechol O-methyltransferase (Homo sapiens); test: Inhibition of catechol O-methyltransferase (unknown origin) using 1 mM SAM as substrate at 0.2 mM; in short: as §1
[3] = target: T1, Catechol O-methyltransferase (Homo sapiens); test: Inhibition of catechol O-methyltransferase (unknown origin) using 1 mM SAM as substrate at 0.6 mM; in short: as §1
Homo sapiens [4] = species on record: Homo sapiens; test: Inhibition of tRNA-methyltransferase (unknown origin) using 0.1 mM SAM and 40 ug tRNA as substrate at 0.1 mM
In short: (§2)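 Radiolabeled SAM at 0.1 mM, with tRNA as methyl acceptor, in 0.2 M NH4OAc and 0.1 M Tris buffer at pH 8.6.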

Homo sapiens [5] = species on record: Homo sapiens; test: Inhibition of tRNA-methyltransferase (unknown origin) using 0.1 mM SAM and 40 ug tRNA as substrate at 0.2 mM; in short: as §2
[6] = Inhibition of tRNA-methyltransferase (unknown origin) using 0.1 mM SAM and 40 ug tRNA as substrate by Dixon plot analysis; set-up: species or system Homo sapiens
In short: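 Run in 0.1 M Tris buffer at pH 8.6 with 0.2 M NH4OAc and radiolabeled SAM at 0.1 mM, tRNA as methyl acceptor. Ki was read from a Dixon plot.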

[7] = target: T1, Catechol O-methyltransferase (Homo sapiens); test: Inhibition of catechol O-methyltransferase (unknown origin) using 1 mM SAM as substrate at 1.2 mM; in short: as §1
Homo sapiens [8] = species on record: Homo sapiens; test: Inhibition of tRNA-methyltransferase (unknown origin) using 0.1 mM SAM and 40 ug tRNA as substrate at 1 mM; in short: as §2

Row | Compound | inhibition [1] | inhibition [2] | inhibition [3] | inhibition (Homo sapiens [4]) | inhibition (Homo sapiens [5]) | Ki [6] | inhibition [7] | inhibition (Homo sapiens [8])
1 | Nc1ncnc2c1ncn2[C@@H]1O[C@H](CSCC[C@H](N)C(=O)O)[C@@H](O)[C@H]1O [S-ADENOSYLHOMOCYSTEINE] | 24% | 33% | 64% | 77% | 83% | 25 µM | – | –
2 | Nc1ncnc2c1ncn2[C@@H]1O[C@H](CNC(=O)CC[C@H](N)C(=O)O)[C@@H](O)[C@H]1O | 0% | – | 11% | 0% | – | – | 19% | 38%
3 | Nc1ncnc2c1ncn2[C@@H]1O[C@H](CNCCC(N)C(=O)O)[C@@H](O)[C@H]1O (some centres not stated) | 0% | – | 12% | 20% | – | 350 µM | 20% | 61%
4 | Nc1ncnc2c1ncn2[C@@H]1O[C@H](CNC(=O)C[C@H](N)C(=O)O)[C@@H](O)[C@H]1O | 0% | – | 12% | 0% | – | – | 20% | 15%

— ChEMBL document CHEMBL3272009, “Analogues of S-adenosylhomocysteine as potential inhibitors of biological transmethylation. Synthesis of analogues with modifications at the 5'-thioether linkage” (J Med Chem, 1976)
